CHOP inhibitor = inhibitors of CHOP induction in ER stress response | 220,000 tested, 3.8% active | inhibition, % at 10 µM | CHO-K1 CHOP-promoter luciferase, tunicamycin-induced, 15-18 h;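 active means compounds that reduced the stress-induced luciferase reporter signal by more than about 70% of percent inhibition, limit read from the data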;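 further: 0% = tunicamycin plus vehicle and 100% = wells without tunicamycin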
GRIN3A LBD mod = modulates the human NR3A ligand-binding domain; NR3A LBD differential scanning fluorimetry, Tm shift; 0% = protein alone, 100% = glycine-bound protein; 340,000 tested, 2.5% active; AID 1259313; Tm shift relative to glycine control, % at 25 µM;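 active means melting temperature shift of at least 10% of the positive control shift, at one fixed dose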
Tb MetRS inh = blocks T. brucei methionyl-tRNA synthetase activity; purified T. brucei MetRS, ATP depletion, Kinase-Glo luminescence; inhibition, % at 11.9 µM; 360,000 tested, 0.4% active;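 active means inhibition above a per-plate cutoff of the control wells' mean inhibition plus 3 SD, cut at about 5.5% in these data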;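 further: 0% = DMSO wells median and 100% = median of wells with control inhibitor compound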
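Material: parasite MetRS enzyme / Replication: singlicate, one well per compound / Signal: luminescence of leftover ATP / Schedule: 2 h aminoacylation at 25 °C after 15 min preincubation / Medium: HEPES-MgCl2-KCl buffer plus DTT, spermine, BSA, pyrophosphatase / Doses: 11.9 µM single point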
EBV gp42 inh = blocks Epstein-Barr virus glycoprotein 42 binding; Q1HVG2; Fluorescence polarization binding assay, mP read-out; inhibition, % (tested at 21.74 µM); 220,000 tested, 0.42% active; in the data active means inhibition above about 50%
Target sequence (Q1HVG2 whole entry, looked up): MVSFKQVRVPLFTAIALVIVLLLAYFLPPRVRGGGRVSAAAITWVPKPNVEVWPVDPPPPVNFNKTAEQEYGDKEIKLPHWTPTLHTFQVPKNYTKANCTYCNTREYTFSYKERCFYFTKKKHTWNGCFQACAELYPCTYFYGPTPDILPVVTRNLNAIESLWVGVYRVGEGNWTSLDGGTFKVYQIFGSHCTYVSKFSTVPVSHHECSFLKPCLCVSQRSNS
MPTP inh = permeability transition pore inhibition; isolated mouse mitochondria, Ca2+ swelling absorbance, 30 min; inhibition, % at 10 µM; 360,000 tested, 1.4% active; AID 602449;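 active means inhibition of 50% or more, scaled per plate between neutral and stimulator controls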;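 further: 0% = DMSO wells given calcium and 100% = 1 mM EGTA wells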
WT yeast gro inh = growth inhibition of WT yeast, mitochondrial fusion screen; mitochondrial fusion phenotypic screen, WT strain; inhibition, % at 10 µM; 190,000 tested, 2.1% active; AID 1362; in the data active means inhibition above about 58%; tested in S. cerevisiae
MPTP counter = membrane potential counter-screen of mitochondrial pore inhibitors; inhibition, % at 10 µM; 5,000 tested, 78% active; isolated mitochondria, Rhodamine 123 fluorescence; shares compounds with MPTP inh; in the data active means inhibition above about 22%;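 further: 0% = DMSO vehicle and 100% = positive control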
MPTP abs DR = dose response confirmation of mitochondrial permeability transition pore inhibitors. shares compounds with MPTP inh. isolated mitochondria swelling, absorbance. AID 651561. 780 tested, 58% active. IC50, µM; in the data active means IC50 below about 20 µM
MPTP cs DR = active in counter-screen for permeability transition pore inhibitors. 780 tested, 49% active. IC50, µM. shares compounds with MPTP inh. isolated mitochondria counterscreen, fluorescence read-out; in the data active means IC50 below about 80 µM
* marks the source's active call; other numbers are inactive results; i = inactive; / = no result given; + = active, no number; ! = not active in a repeat. Compounds with a hit are over-represented: about 6.4% of the library has one in this group of screens.

SMILES | CHOP inhibitor | GRIN3A LBD mod | Tb MetRS inh | EBV gp42 inh | MPTP inh | WT yeast gro inh | MPTP counter | others
COc1ccc(CNCc2cccc(OC)c2OC)cc1Br | 20 | -3 | 0 | 5 | 2 | -1 | /
CC1CCN(C(=O)N2c3ccccc3Sc3ccccc32)CC1 | -3 | -4 | -1 | -1 | 65* | 32 | 34*
CC(Oc1ccc(F)cc1)C(=O)Nc1ccc2ccccc2c1 (stereo not drawn) | 12 | -12 | -1 | 2 | 3 | 0 | /
O=C1c2c(O)ccc(O)c2C(=O)c2c(NCCNCCO)ccc(NCCNCCO)c21 | 33 | -1 | 0 | / | 106*! | / | -45
COc1ccccc1NC(=S)N(Cc1cccnc1)Cc1ccccc1Cl | -7 | 6 | 0 | -2 | 2 | 26 | /
CC(CN1CCCCC1)OC(=O)c1ccc(Cl)cc1 (stereo not drawn) | 9 | -2 | 0 | -5 | -4 | 13 | /
CCCCCCCCCCCCC/C=C/[C@@H](O)[C@@H](N)CO | / | 5 | -1 | / | 98* | / | -8
O=c1onc(-c2ccccc2)c2ccccc12 | / | 0 | 0 | / | 1 | / | /
CCOC(=O)C(NC(=O)c1ccccc1)=C1C=C(C)OC(C)=C1 | 6 | 1 | -1 | -7 | -2 | 47 | /
Cc1ccc2cc(/C=N/NC(=O)c3ccccc3O)c(Cl)nc2c1 | 9 | 19* | 0 | -1 | 61* | -3 | 82*
COc1cc(NS(=O)(=O)c2ccc(-n3cccn3)cc2)cc(OC)c1 | / | / | 0 | / | 60* | / | 71*
FC(F)(F)c1cccc(-c2ccc(/C=N/Nc3nncc(-c4ccccc4)n3)o2)c1 | 65 | -6 | 0 | -5 | 4 | -6 | /
O=C1c2cccc3cc([N+](=O)[O-])cc(c23)C(=O)N1CCN1CCCC1 | -138 | -1 | 0 | 4 | 0 | / | /
CCc1ccc(OCC(=O)Oc2ccc([N+](=O)[O-])cc2)cc1 | / | 0 | -1 | / | 1 | / | /
Nc1ccc(-n2c(N)c(C(=O)NCc3ccc4c(c3)OCO4)c3nc4ccccc4nc32)cc1 | / | 0 | -2 | / | 3 | / | /
CC(C)Cn1c(N)c(C(=O)CSc2ccccc2)c(=O)n(C)c1=O | 37 | 5 | 2 | -6 | 10 | -5 | /
Cc1cc(OCC(=O)Nc2ccc(Br)cc2)cc2c1C(=O)CC(C)(C)O2 | 14 | 0 | 0 | -14 | 62* | / | 68*
C/C(=N\NC(=O)Cn1c(-c2ccccn2)nc2ccccc21)c1cccc(O)c1 | -9 | -2 | 0 | -26 | 2 | -5 | /
CCOc1ccc(N2C(=O)CC(Cc3cc(C)cc(C)c3)C2=O)cc1 (stereo not drawn) | / | -1 | 0 | / | 4 | / | /
Cc1cc(C)cc(NC(=S)NCCSc2ccc(Cl)cc2)c1 | 88* | 13* | -1 | -10 | 87* | 81* | 98*
O=c1c(C(c2ccccc2)c2c(O)sc3ccccc3c2=O)c(O)sc2ccccc12 | -3 | 5 | -1 | 7 | 68* | -12 | 71*
O=C(Nc1nnc(-c2ccccc2Cl)o1)c1ccco1 | -21 | 0 | -1 | 1 | -2 | 8 | /
COc1ccc(-c2noc(COC(=O)c3ccco3)n2)cc1OC | / | -2 | 0 | / | -2 | / | /
O=C(NC1CC1)C1=C[C@@H](c2ccccc2)C[C@@H](OCc2ccc(CO)cc2)O1 | 0 | -1 | 0 | -9 | 0 | / | /
Cc1cccc(/C(N)=N/OC(=O)c2ccc(Cl)cc2Cl)c1 | 51 | -16 | 0 | -13 | 7 | -5 | /
SMILES | CHOP inhibitor | GRIN3A LBD mod | Tb MetRS inh | EBV gp42 inh | MPTP inh | WT yeast gro inh | MPTP counter | others
COc1cc(OC)cc(-c2nc(N)n[nH]2)c1 | 9 | -1 | 0 | -16 | -1 | -1 | /
O=c1[nH]c2ccc(Cl)cc2c(-c2ccccc2)c1N1CCOCC1 | 57 | 0 | -1 | 2 | 0 | 11 | /
CCNC(=S)Nc1cc2oc3ccccc3c2cc1OC | / | 7 | 0 | / | 2 | / | /
O=C(CSc1ncnc2c1sc1ccccc12)Nc1ccc(Br)cc1 | 44 | 1 | 0 | -5 | 54* | -1 | 37*
CCOc1cc(/C=N/O)cc(Cl)c1OC | 56 | -8 | -1 | -21 | 1 | 5 | /
O=S(=O)(N/N=C1/CCCc2ccccc21)c1ccc(Br)cc1 | 31 | -4 | -1 | 4 | 1 | 38 | /
O=C(Nc1ccccc1)c1cc([N+](=O)[O-])ccc1Cl | 6 | 3 | -1 | -9 | -2 | / | /
CCN(c1ccccc1)S(=O)(=O)c1cc(NC(=O)Nc2ccccc2C#N)ccc1Cl | 13 | 4 | -1 | 4 | 96* | -13 | 95*
O=C(CSCc1ccccc1)Nc1ccc(F)c(F)c1 | 37 | 1 | -1 | -1 | 71* | -11 | 63*
CN1CCN(c2ccc(-c3cccc(NC(=O)COc4ccc(Cl)cc4Cl)c3)nn2)CC1 | / | / | 0 | / | 74* | / | -16 | MPTP abs DR=19*;MPTP cs DR=>80
CC(C)c1c(O)ccc2c1CC[C@H]1C(C)(C)CCC[C@]21C | / | 22* | -1 | / | 98* | / | 11 | MPTP abs DR=i;MPTP cs DR=16*
Cc1ccc(NC(=O)c2ccc3c(c2)OCCO3)cc1 | 11 | -1 | -1 | -8 | 1 | -1 | /
Cc1cc(/C=C2/SC(=S)N(c3ccc([N+](=O)[O-])cc3)C2=O)c(C)n1-c1cccnc1 | 71* | 1 | -1 | -1 | 95* | 6 | 95*
COc1cccc(CCc2nc3ccccc3c(=O)n2N)c1 | / | 8 | 0 | / | 3 | / | /
Cc1ccc([C@@H]2CC(=O)[C@@H]3CN(S(=O)(=O)c4ccccc4C)[C@H](c4ccc(Cl)cc4)C[C@@H]3N2S(=O)(=O)c2ccc(C)cc2)cc1 | / | / | -1 | / | 58* | / | 77*
CCC(C)(C)c1ccc(Oc2cccc(C(=O)O)c2)cc1 | -11 | 4 | 0 | -7 | 0 | / | /
O=C(Nc1ccc2c(c1)CCCN2C(=O)c1ccccc1)c1ccccc1Br | / | 2 | 0 | / | 0 | / | /
OC(c1ccc(F)cc1)c1nc(-c2ccncc2)cs1 (stereo not drawn) | / | / | 0 | / | 65* | / | 57*
CC(C)N1C(=O)S/C(=C/c2ccc(Sc3nc4ccccc4[nH]3)o2)C1=O | 70* | -8 | 0 | 0 | 100* | 25 | 88*
COCCN(C(=O)COC(=O)CCCOc1ccccc1)c1c(N)n(Cc2ccccc2)c(=O)[nH]c1=O | / | 1 | 0 | / | 12 | / | /
O=C(Nc1cc(Sc2ccccn2)cc([N+](=O)[O-])c1)c1ccc(Cl)cc1 | 39 | -9 | -1 | -1 | 53* | 32 | 72*
COc1ccc(NS(=O)(=O)c2ccc3[nH]c(=O)[nH]c3c2)cc1 | / | 2 | 0 | / | 5 | / | /

Screening results: PubChem BioAssay, several laboratories
